Test results taken from ChEMBL document CHEMBL1122134, “Antimalarials. 14. 5-(aryloxy)-4-methylprimaquine analogues. A highly effective series of blood and tissue schizonticidal agents” (1982).

Tests used:
Plasmodium cynomolgi [1] = test: Cures in sporozoite-induced Plasmodium cynomolgi infected Rhesus monkeys (Macaca mulatta) on 7 mg/kg/day peroral dose after 1 day; type: functional; conditions: route oral
Procedure, shortened: (§1)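 Single oral dose (×1) in P. cynomolgi-infected rhesus monkeys, given alone or with chloroquine phosphate at 5 mg/kg of salt (×7). Drug was given in salt form but dose calculated as free base. Each animal scored as cure (C), suppressive failure (SF, blood not cleared) or relapse (R, tissues not cleared).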

Plasmodium cynomolgi [2] = test: Suppressive failures in sporozoite-induced Plasmodium cynomolgi infected Rhesus monkeys (Macaca mulatta) on 1.75 mg/kg/day peroral dose after 1 day; type: functional; conditions: route oral; procedure, shortened: as §1
Mus musculus [3] = test: Number of cures out of five mice (Mus musculus) infected with Plasmodium berghei at 40 mg/kg(X 1) subcutaneous administration
[4] = Molar primaquine Index value of compound was determined; type: functional
Mus musculus [5] = test: Number of cures out of five mice (Mus musculus) infected with Plasmodium berghei at 640 mg/kg(X 1) subcutaneous administration
Plasmodium cynomolgi [6] = test: Relapses in sporozoite-induced Plasmodium cynomolgi infected Rhesus monkeys (Macaca mulatta) on 0.875 mg/kg/day peroral dose after 1 day; type: functional; conditions: route oral; procedure, shortened: as §1
Mus musculus [7] = test: Number of cures out of five mice (Mus musculus) infected with Plasmodium berghei at 10 mg/kg(X 1) subcutaneous administration
Mus musculus [8] = test: Mean survival time of mice (Mus musculus) infected with Plasmodium berghei at 5 mg/kg(X 1)subcutaneous administration
Plasmodium cynomolgi [9] = test: Cures in sporozoite-induced Plasmodium cynomolgi infected Rhesus monkeys (Macaca mulatta) on peroral 14 mg/kg/day (x 1) dose; type: functional; conditions: route oral; procedure, shortened: as §1
Plasmodium cynomolgi [10] = test: Suppressive failures in sporozoite-induced Plasmodium cynomolgi infected Rhesus monkeys (Macaca mulatta) on 0.875 mg/kg/day peroral dose after 1 day; type: functional; conditions: route oral; procedure, shortened: as §1
Plasmodium cynomolgi [11] = test: Cures in sporozoite-induced Plasmodium cynomolgi infected Rhesus monkeys (Macaca mulatta) on 0.1 mg/kg/day peroral dose after 7 days, n=2; type: functional; conditions: route oral
Plasmodium cynomolgi [12] = test: Relapses in sporozoite-induced Plasmodium cynomolgi infected Rhesus monkeys (Macaca mulatta) on 0.4375 mg/kg/day peroral dose after 1 day; type: functional; conditions: route oral; procedure, shortened: as §1
Mus musculus [13] = test: Number of mice (Mus musculus) found toxic when infected with Plasmodium berghei at 640 mg/kg(X 1) subcutaneous administration
Mus musculus [14] = test: Number of cures out of five mice (Mus musculus) infected with Plasmodium berghei at 160 mg/kg(X 1) subcutaneous administration
Plasmodium cynomolgi [15] = test: Cures in sporozoite-induced Plasmodium cynomolgi infected Rhesus monkeys (Macaca mulatta) on 3.5 mg/kg/day peroral dose after 1 day; type: functional; conditions: route oral; procedure, shortened: as §1
Plasmodium cynomolgi [16] = test: Cures in sporozoite-induced Plasmodium cynomolgi infected Rhesus monkeys (Macaca mulatta) on 1 mg/kg/day peroral dose after 7 days, n=2; type: functional; conditions: route oral
Plasmodium cynomolgi [17] = test: Cures in sporozoite-induced Plasmodium cynomolgi infected Rhesus monkeys (Macaca mulatta) on 0.316 mg/kg/day peroral dose after 7 days, n=2; type: functional; conditions: route oral
Mus musculus [18] = test: Number of cures out of five mice (Mus musculus) infected with Plasmodium berghei at 80 mg/kg(X 1) subcutaneous administration
Mus musculus [19] = test: Number of cures out of five mice (Mus musculus) infected with Plasmodium berghei at 20 mg/kg(X 1) subcutaneous administration
Mus musculus [20] = test: Number of cures out of five mice (Mus musculus) infected with Plasmodium berghei at 320 mg/kg(X 1) subcutaneous administration
Plasmodium cynomolgi [21] = test: Suppressive failures in sporozoite-induced Plasmodium cynomolgi infected Rhesus monkeys (Macaca mulatta) on 3.5 mg/kg/day peroral dose after 1 day; type: functional; conditions: route oral; procedure, shortened: as §1
Mus musculus [22] = test: Number of animals found toxic out of five mice (Mus musculus) infected with Plasmodium berghei at 640 mg/kg(X 1) subcutaneous administration
Plasmodium cynomolgi [23] = test: Cures in sporozoite-induced Plasmodium cynomolgi infected Rhesus monkeys (Macaca mulatta) at 1 mg/kg/day (x 7) peroral dose; n=3; type: functional; conditions: route oral
Mus musculus [24] = test: Number of animals found toxic out of five mice (Mus musculus) infected with Plasmodium berghei at 320 mg/kg(X 1) subcutaneous administration
Plasmodium cynomolgi [25] = test: Cures in sporozoite-induced Plasmodium cynomolgi infected Rhesus monkeys (Macaca mulatta) on 0.1 mg/kg/day peroral dose after 7 days, n=3; type: functional; conditions: route oral
Mus musculus [26] = test: Suppressive antimalarial activity against Plasmodium berghei in Rane mice (Mus musculus) test (five mice (Mus musculus)) at a dose of 5 mg/kg(X 1); type: functional
Procedure, shortened: (§2)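 Mice infected with Plasmodium berghei; five mice per dose. A single subcutaneous dose (mg/kg, ×1) was given 72 h after infection. Activity was scored as the increase in mean survival time over infected controls, with an increase of at least 100% counted as active. Cures are mice surviving at 60 days postinfection. Deaths attributed to the drug were scored as toxic.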

Plasmodium cynomolgi [27] = test: Radical curative activity in sporozoite-induced Plasmodium cynomolgi infected Rhesus monkeys (Macaca mulatta) on 7 mg/kg/day peroral dose after 1 day; type: functional; conditions: route oral; procedure, shortened: as §1
Plasmodium cynomolgi [28] = test: Radical curative activity in sporozoite-induced Plasmodium cynomolgi infected Rhesus monkeys (Macaca mulatta) on 14 mg/kg/day peroral dose after 1 day; type: functional; conditions: route oral; procedure, shortened: as §1
Mus musculus [29] = test: Suppressive antimalarial activity against Plasmodium berghei in Rane mice (Mus musculus) test (five mice (Mus musculus))80 mg/kg (X 1); type: functional; procedure, shortened: as §2
Plasmodium cynomolgi [30] = test: Radical curative activity in sporozoite-induced Plasmodium cynomolgi infected Rhesus monkeys (Macaca mulatta) on 1.75 mg/kg/day oral dose after 1 day; type: functional; procedure, shortened: as §1
Mus musculus [31] = test: Suppressive antimalarial activity against Plasmodium berghei in Rane mice (Mus musculus) test (five mice (Mus musculus)) at a dose of 160 mg/kg (X 1); type: functional; procedure, shortened: as §2
Plasmodium cynomolgi [32] = test: Radical curative activity in sporozoite-induced Plasmodium cynomolgi infected Rhesus monkeys (Macaca mulatta) after 3.5 mg/kg/day (x1) oral dose; type: functional; procedure, shortened: as §1
Mus musculus [33] = test: Suppressive antimalarial activity against Plasmodium berghei in Rane mice (Mus musculus) test (five mice (Mus musculus)) 20 mg/kg (X 1); type: functional; procedure, shortened: as §2
Mus musculus [34] = test: Suppressive antimalarial activity against Plasmodium berghei in Rane mice (Mus musculus) test (five mice (Mus musculus)) 40 mg/kg (X 1); type: functional; procedure, shortened: as §2
Mus musculus [35] = test: Number of animals found toxic out of five mice (Mus musculus) infected with Plasmodium berghei at 160 mg/kg(X 1)subcutaneous administration
Plasmodium cynomolgi [36] = test: Cures in sporozoite-induced Plasmodium cynomolgi infected Rhesus monkeys (Macaca mulatta) on 1.3 mg/kg/day peroral dose after 7 days, n=6; type: functional; conditions: route oral
Mus musculus [37] = test: Suppressive antimalarial activity against Plasmodium berghei in Rane mice (Mus musculus) test (five mice (Mus musculus)) at a dose of 5 mg/kg(X 1)A-active; type: functional; procedure, shortened: as §2
Mus musculus [38] = test: Number of animals found toxic out of five mice (Mus musculus) infected with Plasmodium berghei at 640 mg/kg(X 1) subcutaneous administration; remark: listed apart in the source
Mus musculus [39] = test: Number of animals found toxic out of five mice (Mus musculus) infected with Plasmodium berghei at 320 mg/kg(X 1)subcutaneous administration
Mus musculus [40] = test: Suppressive antimalarial activity against Plasmodium berghei in Rane mice (Mus musculus) test (five mice (Mus musculus)) 10 mg/kg(X 1); type: functional; procedure, shortened: as §2
Mus musculus [41] = test: Number of cures out of five mice (Mus musculus) infected with Plasmodium berghei at 5 mg/kg(X 1) subcutaneous administration

SMILES | Cures (Mus musculus [3]) | Molar primaquine Index [4] | Cures (Mus musculus [5]) | Cures (Mus musculus [7]) | Cures (Mus musculus [14]) | Cures (Plasmodium cynomolgi [17]) | Cures (Mus musculus [18]) | Cures (Mus musculus [19]) | Cures (Mus musculus [20]) | Cures (Mus musculus [22]) | Cures (Plasmodium cynomolgi [23]) | Toxic animals (out of 5) (Mus musculus [24]) | Cures (Plasmodium cynomolgi [25]) | further results
COc1cc(NC(C)CCCN)c2nccc(C)c2c1Oc1cccc(C(F)(F)F)c1.O=C(O)CCC(=O)O (stereo not given) | 5 | 4.8 | 1 | 2 | 5 | 2 | 5 | 5 | 5 |  |  |  |  | Cures (Plasmodium cynomolgi [1]): 2; Suppressive failures (Plasmodium cynomolgi [2]): 4; Relapses (Plasmodium cynomolgi [6]): 1; MST (Mus musculus [8]): 6.9; Cures (Plasmodium cynomolgi [9]): 1; Suppressive failures (Plasmodium cynomolgi [10]): 3; Cures (Plasmodium cynomolgi [11]): 0; Relapses (Plasmodium cynomolgi [12]): 4; Cures (Mus musculus [13]): 4; Cures (Plasmodium cynomolgi [15]): 1; Cures (Plasmodium cynomolgi [16]): 2; Suppressive failures (Plasmodium cynomolgi [21]): 1
COc1cc(NC(C)CCCN)c2nccc(C)c2c1Oc1ccc(Cl)cc1Cl.O=P(O)(O)O (stereo not given) | 5 | 1.3 | 3 | 1 | 5 | 1 | 5 | 5 | 4 | 2 | 3 | 1 | 0 | MST (Mus musculus [26]): 5
COc1cc(NC(C)CCCN)c2ncccc2c1 (stereo not given) [PRIMAQUINE] |  |  |  |  |  |  |  |  |  | 5 |  | 5 |  | Cures (Plasmodium cynomolgi [27]): 1; Cures (Plasmodium cynomolgi [28]): 2; MST (Mus musculus [29]): 6.4; Cures (Plasmodium cynomolgi [30]): 2; MST (Mus musculus [31]): 7; Cures (Plasmodium cynomolgi [32]): 2; MST (Mus musculus [33]): 2.2; MST (Mus musculus [34]): 4.2
COc1cc(NC(C)CCCN)c2ncccc2c1.O=P(O)(O)O.O=P(O)(O)O (stereo not given) [PRIMAQUINE PHOSPHATE] |  |  |  |  |  | 0 |  |  |  | 5 |  | 5 |  | MST (Mus musculus [29]): 9.4; Cures (Mus musculus [35]): 2; Cures (Plasmodium cynomolgi [36]): 6; MST (Mus musculus [31]): 10.8; MST (Mus musculus [33]): 4; Cures (Plasmodium cynomolgi [16]): 1; MST (Mus musculus [34]): 5
COc1cc(NC(C)CCCN)c2nccc(C)c2c1Oc1ccc(F)cc1.O=P(O)(O)O (stereo not given) | 5 | 4.2 | 3 | 3 | 5 | 2 | 5 | 4 | 4 |  | 3 |  | 0 | MST (Mus musculus [37]): 7; Cures (Mus musculus [38]): 2; Cures (Mus musculus [39]): 1
COc1cc(NC(C)CCCN)c2ncccc2c1 (stereo not given) |  | 1 |  |  |  |  |  |  |  |  |  |  |  | 
COc1ccc(Oc2c(OC)cc(NC(C)CCCN)c3nccc(C)c23)cc1.O=P(O)(O)O (stereo not given) | 5 | 4.3 | 2 |  | 5 | 2 | 5 | 1 | 5 |  | 3 |  |  | MST (Mus musculus [40]): 5.9; Cures (Plasmodium cynomolgi [11]): 0; Cures (Mus musculus [24]): 0; MST (Mus musculus [26]): 5.5
COc1cc(NC(C)CCCN)c2nccc(C)c2c1Oc1ccc(Cl)c(Cl)c1.O=P(O)(O)O (stereo not given) | 5 | 1.3 | 5 | 5 | 5 | 1 | 5 | 5 | 5 |  | 3 |  | 0 | Cures (Mus musculus [41]): 4
